Experimental findings from ChEMBL document CHEMBL1132418, “Structure-immunosuppressive activity relationships of new analogues of 15-deoxyspergualin. 1. Structural modifications of the hydroxyglycine moiety” (1999) are described below.

What all share (format): functional
Test [1] has as its system Mus musculus. In words: In vivo immunosuppressive activity in mouse GVHD (graft-versus-host disease) model and the mean survival days evaluated (dose of 3 mg/kg). In a few lines: (§1)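 Mouse GVHD model. Compounds were dissolved in aqueous solution and given i.p. on days 1 to 10 (day 6 omitted), first at 3 mg/kg/day and then at 1 mg/kg/day. Survival was followed to day 60 after cell injection and reported as mean survival in days ± deviation.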

Test [2] deals with Mus musculus. Kind of test: In vivo immunosuppressive activity at a dose of 1 mg/kg in mouse GVHD (graft-versus-host disease) model and the mean survival days evaluated. The method, boiled down: as §1
Test [3] is filed under the species Rattus norvegicus. In words: Compound is evaluated for prevention of graft rejection after heart allotransplantation in the dark agouti Lewis rat combination. The method, boiled down: (§2)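 Dark Agouti donor hearts transplanted into Lewis rat recipients (fully histoincompatible; high-responder recipient). Compounds given daily i.p. at 6 mg/kg/day for 10 days, starting 1 day after surgery. Graft survival recorded for each animal in days and reported as mean ± SD, with a statistical comparison against controls.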

Test [4] relates to Rattus norvegicus. In words: Compound (6 mg/kg) is evaluated for prevention of graft rejection after heart allotransplantation in the Dark Agouti to Lewis rat combination. The method, boiled down:
as §2

Take `CN(CCCCNCCCN)C(=O)CC(=O)NCCCCCCN=C(N)N`: the Mean survival in test [1] was 12 days.
Regarding `CN(CCCCNCCCN)C(=O)OCC(=O)NCCCCCCN=C(N)N`, the Mean survival in test [1] was 15 days.
The same measure, in the same setting: the result for `NCCCNCCCCC(=O)NCC(=O)NCCCCCCN=C(N)N` reads 22 days; that for `NCCCNCCCCNC(=O)SCC(=O)NCCCCCCN=C(N)N`, 17 days.
With `NCCCNCCCCNC(=O)C(F)C(=O)NCCCCCCN=C(N)N` (configuration not stated), the Mean survival in test [1] was found to be 60 days; in test [2], 18 days.
The molecule `CN(CCCCCCN=C(N)N)C(=O)COC(=O)NCCCCNCCCN` returned a Mean survival in test [1] of 14 days.
Molecule `NCCCNCCCCNC(=O)C(O)CC(=O)NCCCCCCN=C(N)N` (configuration not stated) had a Mean survival in test [1] of 15 days.
`CC(C(=O)NCCCCCCN=C(N)N)C(=O)NCCCCNCCCN` (configuration not stated) gave a Mean survival in test [1] of 16 days.
In the case of `NCCCNCCCCNC(=O)CNC(=O)NCCCCCCN=C(N)N`, the Mean survival in test [1] was found to be 24 days.
Turning to `NCCCNCCCCNC(=O)C(N)C(=O)NCCCCCCN=C(N)N` (configuration not stated), the Mean survival in test [1] worked out at 16 days.
The molecule `CN(CC(=O)NCCCCCCN=C(N)N)C(=O)NCCCCNCCCN` showed a Mean survival in test [1] of 17 days.
As for `NCCCNCCCCNC(=O)NCC(=O)NCCCCCCN=C(N)N`, the values for the Mean survival in test [1], in test [3] and in test [2] were 48 days, 12 days and 42 days, respectively.
Regarding `NCCCNCCCCNC(=O)CC(=O)NCCCCCCN=C(N)N`, the values for the Mean survival in test [1], in test [4] and in test [2] were 52 days, 9 days and 53 days, respectively.
On to `NCCCNCCCCNS(=O)(=O)CC(=O)NCCCCCCN=C(N)N`, for which the Mean survival in test [1] was 15 days.
`NCCCNCCCCNC(=O)OCCNCCCCCCN=C(N)N`: in test [1], the Mean survival worked out at 34 days.
For the molecule `NCCCNCCCCCC(=O)NCC(=O)NCCCCCCN=C(N)N`, the Mean survival in test [1] was 18 days.
Regarding `COC(C(=O)NCCCCCCN=C(N)N)C(=O)NCCCCNCCCN` (configuration not stated), the Mean survival in test [1] turned out to be 55 days; in test [2] it was 27 days.
Take `NCCCNCCCCOC(=O)NCNC(=O)CCCCCCN=C(N)N`: the Mean survival in test [1] was 58 days; in test [2], 32 days.
In the case of `NCCCNCCCCNC(=O)C(=O)NCCCCCCN=C(N)N`, the Mean survival in test [1] was 34 days; in test [4] it was 12 days; in test [2], 53 days.
`NCCCNCCCCNC(=O)/C=C/C(=O)NCCCCCCN=C(N)N` gave a Mean survival in test [1] of 17 days.
`NCCCNCCCCNC(=O)C(Cc1ccccc1)C(=O)NCCCCCCN=C(N)N` (configuration not stated) had a Mean survival in test [1] of 16 days.
`COC(OC)(C(=O)NCCCCCCN=C(N)N)C(=O)NCCCCNCCCN`: in test [1], the Mean survival amounted to 12 days.
In turn, `NCCCNCCCCNC(=O)C(CO)(CO)C(=O)NCCCCCCN=C(N)N` registered a Mean survival in test [1] of 17 days.
Regarding `NCCCNCCCCOC(=O)NCC(=O)NCCCCCCN=C(N)N`, the Mean survival turned out to be 48 days in test [1] and 55 days in test [2].
Molecule `CC(=O)NC(C(=O)NCCCCCCN=C(N)N)C(=O)NCCCCNCCCN` (configuration not stated) registered a Mean survival in test [1] of 16 days.
Still for that read-out and setting: under `NCCCNCCCCNC(=O)/C=C\C(=O)NCCCCCCN=C(N)N` stands 17 days; under `NCCCNCCCCNC(=O)C(C(=O)NCCCCCCN=C(N)N)c1ccccc1` (configuration not stated), 19 days; under `NCCCNCCCCNC(=O)COC(=O)NCCCCCCN=C(N)N`, 13 days.
In test [1], `NCCCNCCCCNC(=O)CCCCCCCCCN=C(N)N` returned a Mean survival of 16 days.
In test [1], `NCCCNCCCCNC(=O)C(OCc1ccccc1)C(=O)NCCCCCCN=C(N)N` (configuration not stated) returned a Mean survival of 14 days.
Same read-out and setting: the result for `CN(CCCCCCN=C(N)N)C(=O)CC(=O)NCCCCNCCCN` reads 14 days.
For the molecule `NCCCNCCCCNC(=O)C(O)C(=O)NCCCCCCN=C(N)N` (configuration not stated), the Mean survival is 53 days in test [1], 33 days in test [4] and 12 days in test [2].
`NCCCNCCCCNC(=O)NCCC(=O)NCCCCCCN=C(N)N`: the Mean survival in test [1] turned out to be 15 days.
The molecule `NCCCNCCCCNC(=O)CCC(=O)NCCCCCCN=C(N)N` yielded a Mean survival in test [1] of 16 days.
With `CC(C)(C(=O)NCCCCCCN=C(N)N)C(=O)NCCCCNCCCN`, the Mean survival in test [1] came out at 15 days.
In turn, `CCC(C(=O)NCCCCCCN=C(N)N)C(=O)NCCCCNCCCN` (configuration not stated) displayed a Mean survival in test [1] of 19 days.
For the molecule `NCCCNCCCCNCCC(=O)NCCCCCCN=C(N)N`, the Mean survival in test [1] is 13 days.
For `NCCCNCCCCNC(=O)OCCC(=O)NCCCCCCN=C(N)N`, the Mean survival in test [1] came out at 13 days.
`NCCCNCCCCNC(=O)CCCC(=O)NCCCCCCN=C(N)N`: the Mean survival in test [1] worked out at 15 days.
`N=C(N)NCCCCCCC(=O)NC(O)C(=O)NCCCCNCCCN` (configuration not stated) [GUSPERIMUS]: the values for the Mean survival in test [1], in test [4] and in test [2] were 57 days, 38 days and 38 days, respectively.
For `N=C(N)NCCCCCCNC(=O)COC(=O)NCCCCNCCCN` [TRESPERIMUS], the figures for the Mean survival in test [1], in test [4] and in test [2] were 58 days, 54 days and 46 days, respectively.
